Data on one compound can be found in ChEMBL document CHEMBL3045217, “Factors affecting the synergy of thiabendazole, sodium bicarbonate, and heat to control postharvest green mold of citrus fruit” (J Agric Food Chem, 2008).

Data set [1] has as its system Penicillium digitatum. The data set is described as follows: Fungicidal activity against Penicillium digitatum infected Valenica oranges assessed as fruit weight loss at 400 mg/L treated for 1 min at 40 degC postharvest at 20 hr after fungal conidial inoculation measured after 21 days of storage at 17 degC in presence of 0.5% SBC (water Rvb = 11.43%). The class given is functional.

For data set [2], the system named is Fruit. The data set is described as follows: Drug residues in Citrus sinensis cvs. Valencia late (Valencia oranges) at 400 mg/L treated for 1 min at 40 degC postharvest measured after 20 days of storage at 17 degC in presence of 1% SBC by GC analysis. In kind it is ADME. A digest of the protocol: (§1)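 'Valencia' oranges were dipped 1 min in TBZ at 600 mg/L (20 °C, ±0.5, 1 or 2% wt/vol SBC), 400 mg/L (40 °C, ±SBC) or 200 mg/L (50 °C, alone), then air-dried. They were sampled at 0, 10 and 20 days at 17 °C. Peel of five fruit was frozen, and 5 g of homogenate was extracted with ethyl acetate/hexane (1/1) plus NaCl. The extract was dried under N2, taken up in acetone and analysed by GC. Results are mg/kg on a whole-fruit basis.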

Data set [3] has as its system Fruit. The data set is described as follows: Drug residues in Citrus sinensis cvs. Valencia late (Valencia oranges) at 400 mg/L treated for 1 min at 40 degC postharvest measured after 10 days of storage at 17 degC in presence of 0.5% SBC by GC analysis. In kind it is ADME. A digest of the protocol:
as §1

The subject of data set [4] is Fruit surface. The data set is described as follows: Drug residues on Citrus sinensis cvs. Salustiana (Salustiana oranges) fruit surface at 600 mg/L treated for 1 min at 20 degC postharvest measured after overnight incubation at 17 degC by GC analysis. The class given is ADME. A digest of the protocol:
(§2)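 'Salustiana' oranges were washed with water and air-dried. They were dipped 1 or 3 min in TBZ 600 mg/L at 20 or 50 °C, or 1 min in TBZ 600 mg/L plus 2% SBC at 20 °C, then dried overnight at 17 °C in the dark. Surface residue was taken by water extraction and wax residue by chloroform extraction. Inner residue was measured in fruit after both extractions. Extracts were dried under N2, taken up in acetone and analysed by GC. Values are mg/kg on a whole-fruit basis.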

Data set [5] relates to Penicillium digitatum. Put plainly: Fungicidal activity against TBZ-sensitive Penicillium digitatum infected Nova mandarins assessed as postharvest green mold incidence at 600 mg/L treated for 1 min at 20 degC at 20 hr after fungal conidial inoculation measured after 5 days of storage at 20 degC in presence of 2% SBC (water Rvb = 96.7%). The class given is functional. In short, it runs like this: (§3)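 Fruit were surface-disinfected in 1 g/L hypochlorite for 30 s, rinsed, dried, then wounded twice equatorially (2 mm × 2 mm rod). Inoculation was a 1 min dip in P. digitatum conidia, 1 × 10^5 conidia/mL final. Fruit were held 20 h at 20 °C and 90% RH, dipped 1 min (SBC wt/vol), and air-dried. Storage was 20 °C, 90% RH. Decay incidence (% fruit with lesions) was scored at 5 d for mandarins and 7 d for oranges. Three replicates of 40 fruit were used; arcsin-transformed data were compared by LSD, p ≤ 0.05.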

Data set [6] relates to Penicillium digitatum. Put plainly: Fungicidal activity against TBZ-sensitive Penicillium digitatum infected Valencia oranges assessed as postharvest green mold incidence at 400 mg/L treated for 1 min at 40 degC at 20 hr after fungal conidial inoculation measured after 7 days of storage at 20 degC (water Rvb = 66.7%). The class given is functional.
Data set [7] concerns Penicillium digitatum. The data set is described as follows: Fungicidal activity against TBZ-resistant Penicillium digitatum infected Nova mandarins assessed as postharvest green mold incidence at 400 mg/L treated for 1 min at 40 degC at 20 hr after fungal conidial inoculation measured after 5 days of storage at 20 degC in presence of 1% SBC (water Rvb = 76.7%). The class given is functional.

In data set [8] the test system is Penicillium digitatum. Put plainly: Fungicidal activity against Penicillium digitatum infected Valenica oranges assessed as fruit weight loss at 400 mg/L treated for 1 min at 40 degC postharvest at 20 hr after fungal conidial inoculation measured after 21 days of storage at 17 degC in presence of 2% SBC (water Rvb = 13.47%). The class given is functional.
The test system of data set [9] is Penicillium digitatum. The data set is described as follows: Fungicidal activity against TBZ-resistant Penicillium digitatum infected Valencia oranges assessed as postharvest green mold incidence at 600 mg/L treated for 1 min at 20 degC at 20 hr after fungal conidial inoculation measured after 7 days of storage at 20 degC in presence of 2% SBC (water Rvb = 40.0%). The class given is functional.

Data set [10] deals with Penicillium digitatum. Put plainly: Fungicidal activity against TBZ-sensitive Penicillium digitatum infected Valencia oranges assessed as postharvest green mold incidence at 400 mg/L treated for 1 min at 40 degC at 20 hr after fungal conidial inoculation measured after 7 days of storage at 20 degC in presence of 2% SBC (water Rvb = 14.2%). The class given is functional. In short, it runs like this:
as §3

The test system of data set [11] is Fruit. Put plainly: Drug residues in Citrus sinensis cvs. Valencia late (Valencia oranges) at 200 mg/L treated for 1 min at 50 degC postharvest measured after 20 days of storage at 17 degC by GC analysis. In kind it is ADME. A digest of the protocol: as §1
For data set [12], the system named is Fruit surface. The data set is described as follows: Drug residues on Citrus sinensis cvs. Salustiana (Salustiana oranges) fruit surface at 600 mg/L treated for 1 min at 50 degC postharvest measured after overnight incubation at 17 degC by GC analysis. The class given is ADME. In short, it runs like this:
as §2

For data set [13], the system named is Penicillium digitatum. The data set is described as follows: Fungicidal activity against TBZ-sensitive Penicillium digitatum infected Valencia oranges assessed as postharvest green mold incidence at 200 mg/L treated for 1 min at 50 degC at 20 hr after fungal conidial inoculation measured after 7 days of storage at 20 degC (water Rvb = 53.3%). The class given is functional. A digest of the protocol:
as §3

The subject of data set [14] is Penicillium digitatum. The data set is described as follows: Fungicidal activity against Penicillium digitatum infected Valenica oranges assessed as fruit weight loss at 600 mg/L treated for 1 min at 20 degC postharvest at 20 hr after fungal conidial inoculation measured after 14 days of storage at 17 degC in presence of 0.5% SBC (water Rvb = 7.44%). The class given is functional.

The test system of data set [15] is Penicillium digitatum. The data set is described as follows: Fungicidal activity against TBZ-resistant Penicillium digitatum infected Valencia oranges assessed as postharvest green mold incidence at 200 mg/L treated for 1 min at 50 degC at 20 hr after fungal conidial inoculation measured after 7 days of storage at 20 degC (water Rvb = 56.7%). The class given is functional.

Data set [16] has as its system Fruit. Put plainly: Drug residues in Citrus sinensis cvs. Valencia late (Valencia oranges) at 200 mg/L treated for 1 min at 50 degC postharvest measured after 10 days of storage at 17 degC by GC analysis. The class given is ADME. A digest of the protocol: as §1
The subject of data set [17] is Fruit surface. The data set is described as follows: Drug residues on Citrus sinensis cvs. Salustiana (Salustiana oranges) fruit surface at 600 mg/L treated for 1 min at 20 degC postharvest measured after overnight incubation at 17 degC in presence of 2% SBC by GC analysis. In kind it is ADME. In short, it runs like this:
as §2

The next data set has as its system Cuticular wax. The data set is described as follows: Drug residues in Citrus sinensis cvs. Salustiana (Salustiana oranges) cuticular wax at 600 mg/L treated for 3 min at 50 degC postharvest measured after overnight incubation at 17 degC by GC analysis. The class given is ADME. The settings on record: 0.05 h. In short, it runs like this:
as §2

Data set [18] deals with Fruit. The data set is described as follows: Drug residues in Citrus sinensis cvs. Valencia late (Valencia oranges) at 400 mg/L treated for 1 min at 40 degC postharvest measured immediately post-drug treatment in presence of 2% SBC by GC analysis. In kind it is ADME. A digest of the protocol:
as §1

The subject of data set [19] is Penicillium digitatum. The data set is described as follows: Fungicidal activity against TBZ-resistant Penicillium digitatum infected Nova mandarins assessed as postharvest green mold incidence at 200 mg/L treated for 1 min at 50 degC at 20 hr after fungal conidial inoculation measured after 5 days of storage at 20 degC (water Rvb = 95.0%). The class given is functional.

Molecules are shown by their SMILES.

Turning to `c1ccc2[nH]c(-c3cscn3)nc2c1` [THIABENDAZOLE], the Activity is 12.23% in the data set with Penicillium digitatum [1]; 0% in the data set on Penicillium digitatum [5]; 14.2% with Penicillium digitatum [6]; 40% in the data set on Penicillium digitatum [7]; 13.98% with Penicillium digitatum [8]; 21.7% with Penicillium digitatum [9]. For the same compound, the Activity with Penicillium digitatum [10] is 12.5%; in the data set on Penicillium digitatum [13], 5.8%; in the data set with Penicillium digitatum [14] it was 8.15%; in the data set on Penicillium digitatum [15], 37.5%; with Penicillium digitatum [19] it was 65%. Besides, the Drug uptake in the data set with Fruit [2] is 0.71 mg/kg; in the data set on Fruit [3] it was 0.76 mg/kg; in the data set on Fruit surface [4] it was 0.68 mg/kg; with Fruit [11], 0.38 mg/kg; in the data set on Fruit surface [12] it was 0.66 mg/kg; in the data set on Fruit [16] it was 0.43 mg/kg. For the same compound, the Drug uptake in the data set with Fruit surface [17] came to 0.53 mg/kg; with Cuticular wax, 0.48 mg/kg; with Fruit [18] it was 0.74 mg/kg.
